High-throughput results as filed in PubChem.
A selection: hits, their analogues and other compounds. The true share with any hit is near 1.8%.
NPY Y1 blocker = blocks the human neuropeptide Y Y1 receptor; P25929; HEK293-CNG Y1 cells, membrane potential fluorescence; NPY at EC95, then isoproterenol; inhibition, % at 3.6 µM; actives 1% (n = 200,000); AID 1040;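 active = inhibition above the campaign mean inhibition of all tested compounds plus 3 SD, cut at about 20% in these data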;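 also: 0% = DMSO wells given NPY plus isoproterenol and 100% = isoproterenol alone without NPY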
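Test system: HEK293 cells co-expressing NPY Y1 receptor and cyclic-nucleotide gated channel; Also added: NPY (25 nM), isoproterenol (1 µM), Ro 20-1724 (25 µM); Compound dosing: one concentration, 3.6 µM, in 0.4% DMSO; Timing: dye 3 h, compound 60 min room temperature, stimulation 45 min; Technique: Membrane-potential fluorescent dye readout.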
NPY Y2 blocker = blocks the human neuropeptide Y Y2 receptor. NPY-Y2 expressing cells, antagonist mode. inhibition, % at 2.7 µM. AID 793. actives 0.99% (n = 140,000); in the data active = inhibition above about 17%;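 also: 0% = vehicle with agonist challenge and 100% = reference antagonist with challenge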
Target sequence (P49146 whole entry, looked up): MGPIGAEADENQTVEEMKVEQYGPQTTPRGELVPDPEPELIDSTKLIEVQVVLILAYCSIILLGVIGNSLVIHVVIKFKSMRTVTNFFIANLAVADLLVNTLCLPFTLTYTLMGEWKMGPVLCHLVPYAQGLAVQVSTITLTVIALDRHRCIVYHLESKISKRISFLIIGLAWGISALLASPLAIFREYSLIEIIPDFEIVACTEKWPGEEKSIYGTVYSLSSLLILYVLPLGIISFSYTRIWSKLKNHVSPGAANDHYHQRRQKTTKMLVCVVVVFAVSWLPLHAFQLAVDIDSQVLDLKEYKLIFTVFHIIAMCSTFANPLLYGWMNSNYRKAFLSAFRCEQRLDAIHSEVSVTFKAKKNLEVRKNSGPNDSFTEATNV
NPY2 pot ag = human NPY-Y2 potentiation or agonism, primary screen | cells expressing NPY-Y2, potentiator/agonist read-out | activation, % at 3.6 µM | actives 0.45% (n = 220,000); in the data active = activation above about 27%;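 also: cells stimulated with NPY near EC25 plus isoproterenol at EC100; 0% = vehicle plus submaximal agonist and 100% = vehicle plus saturating agonist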
NPY-Y1 PAM-ag = potentiates or activates human NPY-Y1 receptor; P25929; NPY-Y1 expressing cells, potentiator/agonist activation; activation, % at 3.6 µM; actives 0.37% (n = 220,000); in the data active = activation above about 33%, passing the limit was not always enough;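 also: cells stimulated with NPY at EC10 then isoproterenol at EC100; 0% = low agonist plus stimulus and 100% = saturating agonist plus stimulus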
NPY-Y1 antag ct = human NPY-Y1 antagonism in NPY-Y2 counter-screen; shares compounds with NPY Y2 blocker; cell-based NPY-Y1 antagonism counterscreen; inhibition, % at 3.6 µM; actives 19% (n = 710); in the data active = inhibition above about 20%;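 also: cells challenged with NPY then isoproterenol with cAMP sensed through a CNG channel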
NPY2 antag conf = human NPY-Y2 antagonism, confirmation; shares compounds with NPY Y2 blocker; inhibition, % at 2.8 µM; HEK293 NPY-Y2 CNG channel, membrane potential fluorescence; actives 32% (n = 710); AID 1257;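 active = mean inhibition of triplicate wells above the hit cutoff set in the primary screen, cut at about 17% in these data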;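 also: 0% = DMSO with NPY challenge and 100% = BIIE0246 high control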
Numbers without * were called inactive; x = no result shown.

SMILES	NPY Y1 blocker	NPY Y2 blocker	NPY2 pot ag	NPY-Y1 PAM-ag	NPY-Y1 antag ct	NPY2 antag conf
c1coc(Cn2nnnc2CN2CCN(C3CCCC3)CC2)c1	8	0	-4	-19	x	x
Cc1ccccc1OCC(O)Cn1c(=N)n(Cc2ccccc2)c2ccccc21 (stereo not given)	x	x	-17	-3	x	x
O=C(O)[C@H](Cc1ccccc1)NC(=O)N1CCN(c2ccccc2)CC1	x	x	-9	-3	x	x
Cc1ccc(Nc2nc(N)nc(CSc3ncccn3)n2)cc1	0	-1	-7	12	x	x
CCC(C)N(C(=O)Cn1nnc2ccccc21)C(C(=O)Nc1ccc(F)cc1)c1cccc(OC)c1 (stereo not given)	16	18*	-64	-37	11	11
COc1ccc(-c2csc(NC(=O)c3ccc(S(=O)(=O)N4CCc5ccccc5C4)cc3)n2)c(OC)c1	-6	-1	6	1	x	x
O=C(Oc1ccc(Br)cc1C(=S)N1CCCC1)c1ccccc1Cl	5	10	-7	-25	x	x
COc1ccccc1CCNCc1ccc(OC)c(OCc2ccccc2)c1	3	20*	-36	-3	8	92*
CC(=O)N(C)c1ccc(NC(=S)NCC(C)C)cc1	8	x	-1	9	x	x
CCOC(=O)c1nnn2c1nc(Nc1cccc(C(F)(F)F)c1)c1ccccc12	x	x	0	-1	x	x
CC(C)(C)C(=O)CSc1nnc(Nc2ccccc2)s1	-1	x	6	10	x	x
Cc1cccc(N2CCN(CC(=O)Nc3ccccc3[N+](=O)[O-])CC2)c1C	9	38*	3	15	10	11
COC(=O)COc1cccc(NS(=O)(=O)c2cccc([N+](=O)[O-])c2)c1	3	x	0	0	x	x
C=CCOC(=O)C1C(=O)CC(C)(O)C(C(=O)OCC=C)C1c1ccc(OCC)cc1 (stereo not given)	14	22*	-32	-16	16	9
CCCn1c2ccccc2c2cc(C(=O)O)ccc21	7	19*	-12	-17	5	8
COc1ccc(C(=O)NC2CCCCCC2)cc1S(=O)(=O)N1CCCC1	5	x	0	10	x	x
O=C(N/N=C/c1ccco1)c1ccccc1OCc1ccc(Br)cc1	16	33*	-47	-59	20	20*
Cc1ccc(-c2cc(C(=O)Nc3cccnc3)c3ccccc3n2)o1	-4	5	-31	-36	x	x
N#Cc1nc(-c2ccc(Cl)cc2)oc1NCc1cccc2c1OCO2	12	20*	-7	-38	21*	20*
C#CCn1c(=NC(=O)CN2C(=O)CCC2=O)sc2cccc(OC)c21	x	x	-13	5	x	x
COC(=O)/C(=C/c1cn(C)c2ccccc12)[N+](=O)[O-]	-6	1	2	20	x	x
Cc1cccc(C)c1NC(=O)CCCSc1nnc(-c2ccc(Cl)cc2)n1-c1ccccc1	2	18*	1	-9	3	12
O=C(COC(=O)c1cc(S(=O)(=O)NCc2ccccc2)ccc1O)c1cc2ccccc2o1	x	x	1	8	x	x
Cc1ccc(N2C(=O)c3ccccc3C2C(=O)c2cc(C)ccc2O)cc1 (stereo not given)	-2	27*	18	9	35*	38*
Cc1c(-c2cc(C(=O)O)c3ccccc3n2)cnn1C	5	x	2	3	x	x
SMILES	NPY Y1 blocker	NPY Y2 blocker	NPY2 pot ag	NPY-Y1 PAM-ag	NPY-Y1 antag ct	NPY2 antag conf
C#CCn1c(=NC(=O)c2cccs2)sc2cccc(OC)c21	16	23*	-52	-60	14	11
N#CCCN(Cc1cccs1)C(=O)Nc1ccccc1	x	x	-30	-1	x	x
CCN1CCN(c2ccc(S(=O)(=O)N3CCCCC3)cc2NC(=O)c2ccc(F)cc2)CC1	3	18*	-8	9	0	7
C/C(=N\O)c1ccc(N2C(=O)C3CC=C(Cl)CC3C2=O)cc1 (stereo not given)	13	23*	-22	-5	5	17
COC(=O)c1cc2occc2n1Cc1nc(-c2ccccc2Cl)oc1C	4	20*	-5	4	13	20*
Cn1ccnc1SCC(=O)Nc1cccc(O)c1	7	18*	13	-7	-3	-2
O=C(CN1CCCCC1)Nc1ccccc1-c1ccccc1	7	6	-4	-8	x	x
O=C(CSc1nnc(COc2ccccc2)o1)N1CCN(c2ccccc2)CC1	4	2	0	-2	x	x
Cc1cc(C2(c3ccc(O)c(C)c3)OC(=O)c3ccccc32)ccc1O	0	5	-11	-17	x	x
